In ChEMBL document CHEMBL1759999, “Exploration of (S)-3-aminopyrrolidine as a potentially interesting scaffold for discovery of novel Abl and PI3K dual inhibitors” (Eur J Med Chem, 2011):
Active and inactive are the calls of the source. The calls are words filed in the database; no cut-off is given here.

Legend:
K562 [1] = assay: Cytotoxicity against human K562 cells after 48 hrs by MTT assay; format: functional, cell-based; settings: K562, 48 h
Outline: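 K562 cells grown in DMEM with 10% FBS plus penicillin and streptomycin, humidified air, 37 °C, 5% CO2. Cells seeded in 96-well plates and exposed to compounds at varying concentrations for 48 h. Viability read by MTT. IC50 derived from inhibition rates at each concentration. Values are means of three experiments.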

[2] = target: Tyrosine-protein kinase ABL2 (Homo sapiens) (UniProt P42684); assay: Inhibition of Abl2 at 20 uM after 1 hr by luminescence assay
Tyrosine-protein kinase ABL2 (Homo sapiens), sequence (P42684 whole entry): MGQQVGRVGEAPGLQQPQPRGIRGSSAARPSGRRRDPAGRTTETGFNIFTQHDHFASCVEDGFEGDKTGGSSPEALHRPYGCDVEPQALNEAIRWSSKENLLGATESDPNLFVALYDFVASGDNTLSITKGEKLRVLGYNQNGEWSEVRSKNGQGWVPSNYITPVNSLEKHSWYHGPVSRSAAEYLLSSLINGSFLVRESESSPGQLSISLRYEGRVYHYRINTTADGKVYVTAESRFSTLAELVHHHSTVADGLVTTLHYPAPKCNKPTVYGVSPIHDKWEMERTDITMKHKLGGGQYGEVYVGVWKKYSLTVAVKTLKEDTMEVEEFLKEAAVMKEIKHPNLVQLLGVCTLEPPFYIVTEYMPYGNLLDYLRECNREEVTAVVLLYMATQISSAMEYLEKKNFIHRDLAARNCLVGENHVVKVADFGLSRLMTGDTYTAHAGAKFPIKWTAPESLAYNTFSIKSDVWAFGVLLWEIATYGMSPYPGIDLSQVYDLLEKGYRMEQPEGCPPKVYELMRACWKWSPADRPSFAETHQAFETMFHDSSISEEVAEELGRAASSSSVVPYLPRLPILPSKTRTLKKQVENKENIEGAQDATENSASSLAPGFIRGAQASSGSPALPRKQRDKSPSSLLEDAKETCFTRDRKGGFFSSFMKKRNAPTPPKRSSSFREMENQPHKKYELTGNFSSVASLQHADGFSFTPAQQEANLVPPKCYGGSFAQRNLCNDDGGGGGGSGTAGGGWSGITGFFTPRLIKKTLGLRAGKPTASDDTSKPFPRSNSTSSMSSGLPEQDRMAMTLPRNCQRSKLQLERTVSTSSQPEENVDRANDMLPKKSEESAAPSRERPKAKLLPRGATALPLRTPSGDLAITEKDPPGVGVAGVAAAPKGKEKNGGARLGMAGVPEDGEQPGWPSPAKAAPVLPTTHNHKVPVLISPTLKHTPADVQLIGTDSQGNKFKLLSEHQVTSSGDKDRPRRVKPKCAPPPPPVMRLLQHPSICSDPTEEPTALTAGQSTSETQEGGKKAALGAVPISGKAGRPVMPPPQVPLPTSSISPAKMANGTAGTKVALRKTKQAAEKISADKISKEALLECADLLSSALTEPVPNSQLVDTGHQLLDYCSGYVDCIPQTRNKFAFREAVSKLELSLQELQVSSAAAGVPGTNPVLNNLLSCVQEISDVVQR
Outline: (§1)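 Kinase incubated with substrate, test compound and ATP in a final buffer of 25 mM HEPES. Controls were staurosporine for Abl and PI103 for PI3K.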

K562 [3] = assay: Induction of apoptosis in human K562 cells at 5 uM after 24 hrs by annexin V-FITC/propidium iodide staining by flow cytometry; format: functional, cell-based
Outline: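 K562 cells were treated for 24 h, then untreated and treated cells were collected by centrifugation and washed twice with ice-cold PBS. Phosphatidylserine surface exposure was measured by Annexin V-FITC binding, with PI staining for membrane integrity. Read-out was flow cytometry.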

[4] = target: Phosphatidylinositol 4,5-bisphosphate 3-kinase catalytic subunit alpha isoform (Homo sapiens) (UniProt P42336); assay: Inhibition of PI3Kalpha at 20 uM after 1 hr by luminescence assay; outline: as §1
Phosphatidylinositol 4,5-bisphosphate 3-kinase catalytic subunit alpha isoform (Homo sapiens), sequence (P42336 whole entry, canonical isoform): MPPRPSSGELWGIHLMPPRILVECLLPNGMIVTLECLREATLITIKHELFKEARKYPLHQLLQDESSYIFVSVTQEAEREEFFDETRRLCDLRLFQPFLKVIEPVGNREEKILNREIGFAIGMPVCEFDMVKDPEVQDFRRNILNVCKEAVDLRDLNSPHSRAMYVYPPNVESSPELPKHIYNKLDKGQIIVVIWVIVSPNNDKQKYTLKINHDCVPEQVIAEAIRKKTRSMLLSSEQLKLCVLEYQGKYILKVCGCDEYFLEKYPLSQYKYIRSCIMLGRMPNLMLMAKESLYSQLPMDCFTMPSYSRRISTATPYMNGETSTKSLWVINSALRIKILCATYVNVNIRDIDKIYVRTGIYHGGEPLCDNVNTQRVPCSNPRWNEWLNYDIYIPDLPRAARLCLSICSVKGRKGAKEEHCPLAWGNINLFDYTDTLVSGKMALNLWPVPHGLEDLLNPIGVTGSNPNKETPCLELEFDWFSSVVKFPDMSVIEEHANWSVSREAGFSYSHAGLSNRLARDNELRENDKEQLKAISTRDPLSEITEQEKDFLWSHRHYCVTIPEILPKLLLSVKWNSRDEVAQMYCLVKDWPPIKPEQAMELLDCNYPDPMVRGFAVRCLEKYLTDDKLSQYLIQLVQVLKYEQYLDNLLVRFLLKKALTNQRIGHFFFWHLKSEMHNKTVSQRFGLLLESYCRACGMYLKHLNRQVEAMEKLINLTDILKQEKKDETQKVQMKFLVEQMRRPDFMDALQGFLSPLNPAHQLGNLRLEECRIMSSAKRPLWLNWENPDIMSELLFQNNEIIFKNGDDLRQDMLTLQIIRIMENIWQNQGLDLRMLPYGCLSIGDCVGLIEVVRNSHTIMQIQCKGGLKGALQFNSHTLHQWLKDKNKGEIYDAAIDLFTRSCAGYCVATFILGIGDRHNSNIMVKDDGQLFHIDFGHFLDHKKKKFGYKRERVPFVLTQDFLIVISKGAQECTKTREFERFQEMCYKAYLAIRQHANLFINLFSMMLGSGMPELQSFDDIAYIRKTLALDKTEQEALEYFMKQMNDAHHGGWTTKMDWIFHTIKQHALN

| inhibition [2] | inhibition [4] | SMILES | IC50 (K562 [1]) | Activity (K562 [3]) |
| --- | --- | --- | --- | --- |
|  |  | O=C(CN[C@H]1CCN(S(=O)(=O)Cc2ccccc2)C1)N1CCN(Cc2c(Cl)cccc2Cl)CC1 | 28.4 µM |  |
|  |  | COc1cc(CN2CCN(C(=O)CN[C@H]3CCN(S(=O)(=O)Cc4ccccc4)C3)CC2)cc(OC)c1 | 33.8 µM |  |
|  |  | Cc1ccc(CN2CCN(C(=O)CN[C@H]3CCN(S(=O)(=O)Cc4ccccc4)C3)CC2)cc1 | 8.2 µM |  |
|  |  | O=C(CN[C@H]1CCN(S(=O)(=O)Cc2ccccc2)C1)N1CCN(Cc2c(F)cccc2Cl)CC1 | 65.8 µM |  |
|  |  | O=C(CN[C@H]1CCN(S(=O)(=O)Cc2ccccc2)C1)N1CCN(Cc2ccccc2Cl)CC1 | 9 µM |  |
| 1.39% | 13.5% | Cc1cc(C)c(CN2CCN(C(=O)CN[C@H]3CCN(S(=O)(=O)Cc4ccccc4)C3)CC2)c(C)c1 | 3.3 µM | inactive |
|  |  | COc1ccc(CN2CCN(C(=O)CN[C@H]3CCN(S(=O)(=O)Cc4ccccc4)C3)CC2)cc1 | 50.9 µM |  |
|  |  | O=C(CN[C@H]1CCN(S(=O)(=O)Cc2ccccc2)C1)N1CCN(Cc2cccc(Cl)c2)CC1 | 8.6 µM |  |
|  |  | O=C(CN[C@H]1CCN(S(=O)(=O)Cc2ccccc2)C1)N1CCN(Cc2ccc(F)cc2)CC1 | 14.3 µM |  |
|  |  | Cc1ccc(NC(=O)c2ccc(CN3CCN(C)CC3)cc2)cc1Nc1nccc(-c2cccnc2)n1 [IMATINIB] | 0.58 µM |  |
|  |  | Cc1ccccc1CN1CCN(C(=O)CN[C@H]2CCN(S(=O)(=O)Cc3ccccc3)C2)CC1 | 10.2 µM |  |
|  |  | COc1cccc(CN2CCN(C(=O)CN[C@H]3CCN(S(=O)(=O)Cc4ccccc4)C3)CC2)c1 | 60.8 µM |  |
|  |  | O=C(CN[C@H]1CCN(S(=O)(=O)Cc2ccccc2)C1)N1CCN(Cc2ccccc2)CC1 | 9.5 µM |  |
| 4.49% | 12.1% | O=C(CN[C@H]1CCN(S(=O)(=O)Cc2ccccc2)C1)N1CCN(Cc2cccc(C(F)(F)F)c2)CC1 | 3.6 µM | inactive |
|  | 98.1% | Oc1cccc(-c2nc(N3CCOCC3)c3oc4ncccc4c3n2)c1 |  |  |
|  |  | Cc1cccc(CN2CCN(C(=O)CN[C@H]3CCN(S(=O)(=O)Cc4ccccc4)C3)CC2)c1 | 11.3 µM |  |
|  |  | COc1cc(CN2CCN(C(=O)CN[C@H]3CCN(S(=O)(=O)Cc4ccccc4)C3)CC2)cc(OC)c1OC | 93 µM |  |
| 4.92% | 16.4% | O=C(CN[C@H]1CCN(S(=O)(=O)Cc2ccccc2)C1)N1CCN(Cc2ccc(Cl)cc2Cl)CC1 | 4.3 µM | inactive |
|  |  | O=C(CN[C@H]1CCN(S(=O)(=O)Cc2ccccc2)C1)N1CCN(Cc2cccc(F)c2)CC1 | 13.2 µM |  |
|  |  | O=C(CN[C@H]1CCN(S(=O)(=O)Cc2ccccc2)C1)N1CCN(Cc2ccc(Cl)cc2)CC1 | 9.2 µM |  |
|  |  | O=C(CN[C@H]1CCN(S(=O)(=O)Cc2ccccc2)C1)N1CCN(Cc2ccccc2F)CC1 | 12.6 µM |  |

| SMILES | inhibition [2] | inhibition [4] | IC50 (K562 [1]) | Activity (K562 [3]) |
| --- | --- | --- | --- | --- |
| CN[C@@H]1C[C@H]2O[C@@](C)([C@@H]1OC)n1c3ccccc3c3c4c(c5c6ccccc6n2c5c31)C(=O)NC4 | 90.2% |  |  |  |
